Active and inactive are the calls of the source. The calls are words filed in the database; no cut-off is given here.
Legend:
Homo sapiens [1] = species: Homo sapiens; assay: (§1) Antiproliferative activity against human pancreatic stellate cells at 5 uM after 24 to 48 hrs by AlamarBlue assay; assay type: functional
Outline: (§2)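 Transformed human PSC seeded at 3×10^3 cells/well in sextuplicate. Next day exposed to compound at the stated single concentration in 1% FBS medium for 24–48 h. Viability read by AlamarBlue fluorescence (ex/em 544/590 nm). Values are the mean of at least three independent experiments.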

Homo sapiens [2] = species: Homo sapiens; assay: (§3) Antiproliferative activity against human pancreatic stellate cells at 10 uM after 24 to 48 hrs by AlamarBlue assay; assay type: functional; outline: as §2
Homo sapiens [3] = species: Homo sapiens; assay: (§4) Antiproliferative activity against human pancreatic stellate cells at 20 uM after 24 to 48 hrs by AlamarBlue assay; assay type: functional; outline: as §2
[4] = as §1; assay type: functional; outline: as §2
[5] = as §3; assay type: functional; outline: as §2
[6] = as §4; assay type: functional; outline: as §2
Mus musculus [7] = assay: Anti-fibrotic activity in C57BL/6 mouse caerulein-induced chronic pancreatitis model assessed as reduction of stromal fibrosis at 0.5 mg/kg, po administered qd for 6 days per week for 3 weeks using hematoxylin 7211 staining by immunohistochemistry analysis; assay type: functional, organism-based; parameters: dose 0.5 mg/kg
Mus musculus [8] = assay: Anti-fibrotic activity in C57BL/6 mouse caerulein-induced chronic pancreatitis model assessed as reduction of tissue edema at 0.5 mg/kg, po administered qd for 6 days per week for 3 weeks using hematoxylin 7211 staining by immunohistochemistry analysis; assay type: functional, organism-based; parameters: dose 0.5 mg/kg
Mus musculus [9] = assay: Anti-fibrotic activity in C57BL/6 mouse caerulein-induced chronic pancreatitis model assessed as reduction of acinar cell damage at 0.5 mg/kg, po administered qd for 6 days per week for 3 weeks using hematoxylin 7211 staining by immunohistochemistry analysis; assay type: functional, organism-based; parameters: dose 0.5 mg/kg
Mus musculus [10] = assay: Anti-fibrotic activity in C57BL/6 mouse caerulein-induced chronic pancreatitis model assessed as reduction of fibrosis at 0.5 mg/kg, po administered qd for 6 days per week for 3 weeks using hematoxylin 7211 staining by image analysis; assay type: functional, organism-based; parameters: dose 0.5 mg/kg
Outline: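 C57BL/6 mice given cerulein 50 μg/kg i.p. hourly for 5 h, 3 d/week for 4 weeks; PBS controls. From week 2, oral gavage at 0.5 mg/kg/d, 6 d/week for 3 weeks, in 0.5% methylcellulose + 0.025% Tween 20. Formalin-fixed paraffin sections (5 μm) stained by IHC for fibronectin with hematoxylin counterstain; percent area of stain quantified by image analysis. n = 10–11 per group.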

[11] = Antiproliferative activity against human pancreatic stellate cells after 24 hrs by AlamarBlue assay; assay type: functional
Outline: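 Immortalized human PSC (SV40 large T plus telomerase, DMEM/10% FBS) seeded at 3×10^3 cells/well in sextuplicate. Next day switched to 1% FBS with a range of compound concentrations for 24 h. AlamarBlue fluorescence read at 544/590 nm. IC50 taken by nonlinear regression of fluorescence versus log concentration, as mean ± SEM of at least three independent experiments.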

[12] = Induction of apoptosis in human pancreatic stellate cells after 14 hrs by cell death detection ELISAPLUS assay; assay type: functional
Outline: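 Transformed human PSC (primary cells immortalised with SV40 large T antigen and telomerase; grown in DMEM, 10% FBS, 37 °C) plated at 8×10^3 per well in triplicate; next day switched to 1% FBS with compound at various doses for 14 h. Cytoplasmic nucleosomes detected by sandwich ELISA, absorbance at 405 nm. EC50 by nonlinear regression against log concentration; at least three independent experiments.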

Structure (SMILES)	inhibition at 5 µM [4] [%]	inhibition at 10 µM [5] [%]	inhibition at 20 µM [6] [%]	also measured
COc1cc(OC)c2c(=O)cc(-c3ccc(O)cc3)oc2c1				inhibition (Homo sapiens [1]): inactive; inhibition (Homo sapiens [2]): inactive; inhibition (Homo sapiens [3]): inactive
O=c1cc(-c2ccc(OCCN3CCCC3)cc2)oc2cc(O)cc(O)c12	2	71	90	
COc1cc(OC)c2c(=O)cc(-c3ccc(OCC(O)CN4CCCCC4)cc3)oc2c1 (centres undefined)	34	65	95	Activity (Mus musculus [7]): Active; Activity (Mus musculus [8]): Active; Activity (Mus musculus [9]): Active; Activity (Mus musculus [10]): Active; IC50 [11]: 8 µM; EC50 [12]: 35.2 µM
COc1cc(OC)c2c(=O)cc(-c3ccc(OCCN4CCCC4)cc3)oc2c1	48	66	98	
COc1cc(OC)c2c(=O)cc(-c3ccc(OCCN(C)C)cc3)oc2c1	19	51	65	
COC(=O)[C@@H]1CCCN1CCOc1ccc(-c2cc(=O)c3c(OC)cc(OC)cc3o2)cc1	22	37	67	
COc1cc(OC)c2c(=O)cc(-c3ccc(NCCN4CCCC4)cc3)oc2c1	21	51	80	
COc1cc(OC)c2c(=O)cc(-c3ccc(OCCN)cc3)oc2c1	6	35	70	
O=c1cc(-c2ccc(O)cc2)oc2cc(O)cc(O)c12 [APIGENIN]	11	34	64	Activity (Mus musculus [7]): Active; Activity (Mus musculus [8]): Active; Activity (Mus musculus [9]): Active; Activity (Mus musculus [10]): Active; IC50 [11]: 18.6 µM; EC50 [12]: 24.5 µM
COc1cc(O)c2c(=O)cc(-c3ccc(OCCN4CCCC4)cc3)oc2c1		39	99	inhibition (Homo sapiens [1]): inactive
COc1cc(OC)c2c(=O)cc(-c3ccc(-c4ccc(F)nc4)cc3)oc2c1		6	19	inhibition (Homo sapiens [1]): inactive
COc1cc(OC)c2c(=O)cc(-c3ccc(OCCF)cc3)oc2c1			21	inhibition (Homo sapiens [1]): inactive; inhibition (Homo sapiens [2]): inactive
COc1cc(OC)c2c(=O)cc(-c3ccc(OCCN4CCCC4=O)cc3)oc2c1	7	14	33	
COc1cc(OC)c2c(=O)cc(-c3ccc(OCCN4CCOCC4)cc3)oc2c1				inhibition (Homo sapiens [1]): inactive; inhibition (Homo sapiens [2]): inactive; inhibition (Homo sapiens [3]): inactive
CCN(CC)CCOc1ccc(-c2cc(=O)c3c(OC)cc(OC)cc3o2)cc1	33	60	72	
COc1cc(OC)c2c(=O)cc(-c3ccc(OCCN4CCN(C)CC4)cc3)oc2c1	22	42	67	
COc1cc(OC)c2c(=O)cc(-c3ccc(OCC(O)CN(C)C)cc3)oc2c1 (centres undefined)	42	60	71	
COc1cc(OC)c2c(=O)cc(-c3ccc(OCC(O)CO)cc3)oc2c1 (centres undefined)		11	16	inhibition (Homo sapiens [1]): inactive
COc1cc(OC)c2c(=O)cc(-c3ccc(OCCCN(C)C)cc3)oc2c1	36	59	86	
COc1cc(OC)c2c(=O)cc(-c3ccc(OCCBr)cc3)oc2c1			20	inhibition (Homo sapiens [1]): inactive; inhibition (Homo sapiens [2]): inactive
COc1cc(OC)c2c(=O)cc(-c3ccc(NCCN(C)C)cc3)oc2c1	30	60	84	
COc1cc(OC)c2c(=O)cc(-c3ccc(OCCN4CCCCC4)cc3)oc2c1	45	64	97	
COc1cc(OC)c2c(=O)cc(-c3ccc(OC4CCNCC4)cc3)oc2c1		21		inhibition (Homo sapiens [1]): inactive
COc1cc(OC)c2c(=O)cc(-c3ccc(OCC(O)CN4CCCC4)cc3)oc2c1 (centres undefined)	21	37	57	
COc1cc(OC)c2c(=O)cc(-c3ccc(OC4CCN(C)CC4)cc3)oc2c1	28	49		
COc1cc(OC)c2c(=O)cc(-c3ccc(OCCCN)cc3)oc2c1	22	39		
COc1cc(OC)c2c(=O)cc(-c3ccc(OCC4CO4)cc3)oc2c1 (centres undefined)	69	89	93	Activity (Mus musculus [7]): Active; Activity (Mus musculus [8]): Active; Activity (Mus musculus [9]): Active; Activity (Mus musculus [10]): Active; IC50 [11]: 2.5 µM; EC50 [12]: 9.6 µM
COc1cc(OC)c2c(=O)cc(-c3ccc(Br)cc3)oc2c1	12	10	22	

— ChEMBL document CHEMBL3286141 (Bioorg Med Chem, 2014)
